Screening data deposited in PubChem BioAssay by PCMD.
Shown are actives, neighbours in structure and some others; about 1.1% of the full set was active somewhere.
Yeast tox: yeast growth toxicity, wild-type and mutant, primary screen, cytotoxicity control for eIF2B function restoration project, wild-type and eIF2Bepsilon R284H mutant, A595; S. cerevisiae wild-type growth, A595 turbidity, 16 h; growth inhibition, % at 25 µM (by protocol); hit rate 0.3% among 30,000; AID 685, 2007;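 active = mutant and wild-type yeast strains alike exhibit over 30% growth inhibition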;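 also: 0% = untreated cell controls and 100% = YPD media blanks without cells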
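Test system: Wild-type and eIF2Bepsilon-R284H mutant S. cerevisiae, screened separately | Dosing: Single 25 µM compound dose in 0.2% DMSO | Schedule: 16 h compound exposure during growth at 30 °C | Detection: A595 turbidity | Evaluation: Growth inhibition (%) versus cell controls and blanks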
eIF2B yeast act: GCN4-lacZ reporter reduction in eIF2B-epsilon mutant yeast, primary screen, S. cerevisiae, eIF2B-epsilon R284H, Beta-Glo luminescence | inhibition, % at 25 µM (by protocol) | hit rate 0.91% among 27,000;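 active = mutant luminescence inhibited past about 50% while wild type luminescence and mutant growth stay under set limits, limit read from the data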
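Material – yeast eIF2B-epsilon R284H mutant carrying GCN4–beta-galactosidase fusion · Medium – YPD yeast growth medium · Compound – one concentration, 25 µM, 0.25% DMSO · Times – 16 h at 30 °C exposure · Signal – Beta-Glo luminescence plus absorbance at 595 nm · Read-out – % inhibition of reporter signal and growth versus controls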
Numbers without * were called inactive; . = no result given.

SMILES	Yeast tox	eIF2B yeast act
CN(C)C(=O)Oc1ccc(OC(=O)c2ccccc2)cc1	0.5	51.1*
CN1CCN(C(=O)COc2ccc(S(=O)(=O)NCc3ccccc3)cc2Cl)CC1	15.8	.
O=C(COc1ccc(Cl)cc1Cl)N1CCN(C/C=C/c2ccccc2)CC1	44.2*	31.6
c1ccc2c(c1)CNc1ccccc1O2	-11.8	56.5*
CN(C)Cc1ccccc1OC(=O)N(C)C	10.0	18.8
CC(C)n1cc(C(=O)N(CC(=O)NC(C)(C)C)Cc2ccccc2)cn1	11.4	-3.9
Cc1ccc2c(c1)CNc1ccccc1O2	15.5	21.8
OCCN(CC#CC(O)(c1ccccc1)C1CCCC1)CCO (stereo not drawn)	36.1	23.6
O=C(Cn1cnc2sc3c(c2c1=O)CCCC3)NCCCC(=O)N1CCC2(CC1)OCCO2	22.3	.
